# ChEMBL document CHEMBL3758119, “Functionalized imidazolium and benzimidazolium salts as paraoxonase 1 inhibitors: Synthesis, characterization and molecular docking studies” (Bioorg Med Chem, 2016)
# Biological target: T1, Serum paraoxonase/arylesterase 1 (Homo sapiens, UniProt P27169)
# Test: Inhibition of human serum PON1 using paraoxon as substrate by spectrophotometric analysis
# Details: not given; call rule not given here
# In short: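 PON1 purified from human serum (ammonium sulphate precipitation, then hydrophobic interaction chromatography; stored with 2 mM CaCl2). Paraoxon 2 mM final; p-nitrophenol release followed at 412 nm for 2 min at 37 °C. Five inhibitor concentrations tested. Activity without compound taken as 100%. Measured in duplicate and corrected for non-enzymatic hydrolysis. IC50 read from activity-percentage graphs.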
# T1 sequence (P27169 whole entry): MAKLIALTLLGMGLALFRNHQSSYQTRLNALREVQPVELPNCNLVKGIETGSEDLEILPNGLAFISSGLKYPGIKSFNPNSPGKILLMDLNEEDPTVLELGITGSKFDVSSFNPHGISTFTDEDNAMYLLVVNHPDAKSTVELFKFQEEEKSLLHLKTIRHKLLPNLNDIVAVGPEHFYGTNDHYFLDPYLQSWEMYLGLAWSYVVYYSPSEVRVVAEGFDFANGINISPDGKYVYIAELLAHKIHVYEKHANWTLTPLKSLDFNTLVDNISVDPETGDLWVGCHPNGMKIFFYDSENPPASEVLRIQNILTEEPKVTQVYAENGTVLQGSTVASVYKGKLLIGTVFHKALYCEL
row,Structure (SMILES),IC50
1,Cc1n(C)cc[n+]1Cn1nnc2ccccc21.[Cl-],Not Active
2,COc1cc(C[n+]2cn(Cn3nnc4ccccc43)c3ccccc32)cc(OC)c1OC.[Cl-],Not Active
3,Cn1cc[n+](Cn2nnc3ccccc32)c1.[Cl-],Not Active
4,CCCCn1cc[n+](Cn2nnc3ccccc32)c1.[Cl-],Not Active
5,[Cl-].c1ccc2c(c1)nnn2Cn1c[n+](Cn2nnc3ccccc32)c2ccccc21,Not Active

# Same assay, conditions: read-out: IC50
row,Structure (SMILES),IC50 [µM]
1,Cc1cc(C)c2c(CCl)cc(=O)oc2c1,31.4
2,c1ccc(C[n+]2cn(Cn3nnc4ccccc43)c3ccccc32)cc1,2060
3,c1ccc2c(c1)ncn2Cn1nnc2ccccc21,564
4,CC(C)(C)c1ccc2oc(=O)cc(CCl)c2c1,40
5,Cc1n(C)cc[n+]1Cc1nc2ccccc2[nH]1,626
6,Cn1cc[n+](Cc2nc3ccccc3[nH]2)c1,19
7,Cc1ccc2c(C[n+]3cn(Cn4nnc5ccccc54)c4ccccc43)cc(=O)oc2c1C,237
8,CCCCn1cc[n+](Cc2cc(=O)oc3cc(C)cc(C)c23)c1,6.37
9,Cc1ccc2c(CCl)cc(=O)oc2c1C,21.4
10,O=C1COc2ccc(C(=O)C[n+]3cn(Cn4nnc5ccccc54)c4ccccc43)cc2N1,8.76
11,Cc1cc(C)c2c(C[n+]3ccn(C)c3C)cc(=O)oc2c1,317
12,CCCCn1cc[n+](Cc2nc3ccccc3[nH]2)c1,29
13,CC(C)(C)c1ccc2oc(=O)cc(C[n+]3cn(Cn4nnc5ccccc54)c4ccccc43)c2c1,627
14,Cc1cc(C)c2c(C[n+]3ccn(C)c3)cc(=O)oc2c1,23.7
15,Cc1ccc(-c2cc3cc(O)c(O)cc3oc2=O)cc1,3
16,CCCC[n+]1cn(Cn2nnc3ccccc32)c2ccccc21,3330

# Biological target: T1, Serum paraoxonase/arylesterase 1
# Test: Competitive inhibition of human serum PON1 using paraoxon as substrate by Lineweaver-Burk plot analysis
# Details: not given
# In short: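 Human serum PON1 purified by ammonium sulphate precipitation (60–80%) and hydrophobic interaction chromatography, stored with 2 mM CaCl2. Paraoxon hydrolysis followed by p-nitrophenol appearance at 412 nm for 2 min at 37 °C, pH 8.00. Eight paraoxon concentrations (0.5–1.2 mM) run at two inhibitor concentrations (6.7 µM and 4.7 µM). Readings taken in duplicate and corrected for non-enzymatic hydrolysis. Ki and inhibition type taken from Lineweaver–Burk plots.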
row,Structure (SMILES),Ki [µM]
1,CCCCn1cc[n+](Cc2cc(=O)oc3cc(C)cc(C)c23)c1,2.39
